ChEMBL document CHEMBL5380855, “Acetyl-Click Screening Platform Identifies Small-Molecule Inhibitors of Histone Acetyltransferase 1 (HAT1)” (J Med Chem, 2023)
Activity calls are given as the source filed them. No cut-off for these calls is given here.

Assays:
[1] = target: T1, HAT1/Rbap46 (Homo sapiens) (UniProt Q16576+O14929); assay: (§1) Inhibition of C-terminal FLAG tagged full length human HAT1/Rbap46 transfected in HEK293F cells using histone H4 peptide as substrate and 4-pentynoyl-CoA as cofactor at 100 uM preincubated for 10 mins followed by 4-pentynoyl-CoA addition and measured after 1 hr by amplex red dye based fluorescence analysis relative to control; format: cell-based; details: time 70.0 min
T1 sequence (O14929 2-419 partner limits assumed): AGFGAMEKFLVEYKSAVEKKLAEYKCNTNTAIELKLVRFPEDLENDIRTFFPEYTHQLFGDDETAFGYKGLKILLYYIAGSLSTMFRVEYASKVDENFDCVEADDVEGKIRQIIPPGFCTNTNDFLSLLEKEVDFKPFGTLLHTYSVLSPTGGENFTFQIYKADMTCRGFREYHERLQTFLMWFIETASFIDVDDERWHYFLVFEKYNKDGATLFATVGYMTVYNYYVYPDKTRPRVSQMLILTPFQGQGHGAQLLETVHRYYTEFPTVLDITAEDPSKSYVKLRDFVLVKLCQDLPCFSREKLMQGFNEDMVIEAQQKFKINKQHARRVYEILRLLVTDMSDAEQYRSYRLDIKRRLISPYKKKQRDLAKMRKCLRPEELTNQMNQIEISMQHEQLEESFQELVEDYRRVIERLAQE
T1 sequence (Q16576 2-425 limits assumed): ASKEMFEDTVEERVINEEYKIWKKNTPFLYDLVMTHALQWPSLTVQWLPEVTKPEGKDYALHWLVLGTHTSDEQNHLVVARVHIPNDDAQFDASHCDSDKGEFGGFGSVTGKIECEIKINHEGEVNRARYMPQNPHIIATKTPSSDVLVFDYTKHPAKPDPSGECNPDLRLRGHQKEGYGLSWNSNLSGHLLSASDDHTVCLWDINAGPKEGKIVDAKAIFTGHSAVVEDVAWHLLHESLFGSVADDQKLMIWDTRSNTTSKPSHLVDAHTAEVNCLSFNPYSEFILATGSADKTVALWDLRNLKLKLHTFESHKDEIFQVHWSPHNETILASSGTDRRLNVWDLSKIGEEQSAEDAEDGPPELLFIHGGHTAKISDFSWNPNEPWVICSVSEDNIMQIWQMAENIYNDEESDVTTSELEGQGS

[2] = target: T1, HAT1/Rbap46 (Homo sapiens); assay: as §1, with “10” for “100”, “to 4 hrs” for “hr”, “analysis” for “analysis relative to control”; format: cell-based; details: time 70-250 min
[3] = target: T1, HAT1/Rbap46 (Homo sapiens); assay: as §1, with “cofactor” for “cofactor at 100 uM”; format: cell-based; design: concentration or dose not given beside the values; details: time 70.0 min
[4] = target: HAT1/Rbap46 (Homo sapiens, UniProt O14929+Q16576); assay: Inhibition of C-terminal FLAG tagged full length human HAT1/Rbap46 transfected in HEK293F cells using histone H4 peptide as substrate and 4-pentynoyl-CoA as cofactor preincubated for 10 mins followed by 4-pentynoyl-CoA addition and measured after 1 hr by amplex red dye based fluorescence analysis; format: cell-based
Sequence of HAT1/Rbap46 (Q16576 whole entry): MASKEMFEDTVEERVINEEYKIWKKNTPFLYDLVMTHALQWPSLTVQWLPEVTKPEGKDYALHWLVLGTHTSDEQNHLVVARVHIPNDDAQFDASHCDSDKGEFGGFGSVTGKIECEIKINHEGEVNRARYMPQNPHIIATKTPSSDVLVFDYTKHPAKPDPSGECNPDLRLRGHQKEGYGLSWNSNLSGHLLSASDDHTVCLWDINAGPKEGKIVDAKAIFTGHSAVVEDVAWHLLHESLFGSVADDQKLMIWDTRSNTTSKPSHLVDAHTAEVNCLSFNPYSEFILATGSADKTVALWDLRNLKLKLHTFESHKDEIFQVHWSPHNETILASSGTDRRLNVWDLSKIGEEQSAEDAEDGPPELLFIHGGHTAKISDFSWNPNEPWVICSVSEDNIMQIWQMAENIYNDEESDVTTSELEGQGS
Sequence of HAT1/Rbap46 (O14929 whole entry): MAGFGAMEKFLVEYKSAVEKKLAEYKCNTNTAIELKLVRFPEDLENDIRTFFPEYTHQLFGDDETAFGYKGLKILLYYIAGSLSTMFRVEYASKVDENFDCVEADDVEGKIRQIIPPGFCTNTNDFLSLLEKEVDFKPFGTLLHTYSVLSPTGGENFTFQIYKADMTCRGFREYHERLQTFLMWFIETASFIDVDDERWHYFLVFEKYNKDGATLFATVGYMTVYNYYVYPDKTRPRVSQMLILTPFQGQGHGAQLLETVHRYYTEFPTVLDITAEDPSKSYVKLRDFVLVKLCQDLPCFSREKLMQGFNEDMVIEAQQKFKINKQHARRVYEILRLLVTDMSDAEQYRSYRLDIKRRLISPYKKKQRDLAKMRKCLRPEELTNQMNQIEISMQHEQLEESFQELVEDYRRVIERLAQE

[5] = Terminal elimination half life in CD1 mouse at 100 mg/kg, ip measured after 15 to 4320 mins by LC-MS/MS analysis; format: ADME, organism-based; details: in vivo, time 15-4320 min, read-out: LambdaZ
In short: (§2)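 Mice received one intraperitoneal injection at 100 mg/kg. Plasma concentrations of the drug were followed over time, out to 72 h, and PK parameters were derived from the plasma concentration–time profile.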

[6] = target: Histone acetyltransferase KAT2A (Homo sapiens) (UniProt Q92830); assay: Inhibition of human GCN5 at 100 uM incubated for 20 mins followed by 3H-Acetyl CoA addition and measured after 30 mins; details: time 50.0 min
Sequence of Histone acetyltransferase KAT2A (Homo sapiens) (Q92830 2-837 limits assumed): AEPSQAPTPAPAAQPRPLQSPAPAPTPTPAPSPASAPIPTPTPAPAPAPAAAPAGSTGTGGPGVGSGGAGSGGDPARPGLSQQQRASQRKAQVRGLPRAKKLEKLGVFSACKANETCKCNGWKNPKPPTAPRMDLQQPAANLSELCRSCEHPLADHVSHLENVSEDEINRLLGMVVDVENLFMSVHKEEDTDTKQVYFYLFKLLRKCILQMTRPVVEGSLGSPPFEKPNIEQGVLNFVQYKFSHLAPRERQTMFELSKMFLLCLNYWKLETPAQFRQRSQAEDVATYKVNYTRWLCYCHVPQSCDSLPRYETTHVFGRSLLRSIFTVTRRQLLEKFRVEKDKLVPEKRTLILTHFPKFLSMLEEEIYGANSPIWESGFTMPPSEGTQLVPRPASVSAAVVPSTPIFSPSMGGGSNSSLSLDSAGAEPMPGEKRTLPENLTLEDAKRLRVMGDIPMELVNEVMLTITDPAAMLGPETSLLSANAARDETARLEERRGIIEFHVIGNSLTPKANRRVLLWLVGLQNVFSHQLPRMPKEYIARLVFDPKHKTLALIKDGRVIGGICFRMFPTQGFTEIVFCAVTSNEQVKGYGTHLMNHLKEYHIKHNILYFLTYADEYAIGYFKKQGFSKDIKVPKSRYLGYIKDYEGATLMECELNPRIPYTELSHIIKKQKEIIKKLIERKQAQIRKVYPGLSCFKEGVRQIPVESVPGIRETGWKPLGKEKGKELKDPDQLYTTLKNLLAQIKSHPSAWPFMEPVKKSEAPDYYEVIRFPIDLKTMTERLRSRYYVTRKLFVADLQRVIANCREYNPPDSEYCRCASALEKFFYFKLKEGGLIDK

[7] = target: Histone acetyltransferase KAT5 (Homo sapiens, UniProt Q92993); assay: Inhibition of human KAT5 incubated for 20 mins followed by 3H-Acetyl CoA addition and measured after 30 mins
[8] = target: Histone acetyltransferase KAT6B (Homo sapiens, UniProt Q8WYB5); assay: Inhibition of human MYST4 incubated for 20 mins followed by 3H-Acetyl CoA addition and measured after 30 mins
Sequence of Histone acetyltransferase KAT6B (Q8WYB5 whole entry): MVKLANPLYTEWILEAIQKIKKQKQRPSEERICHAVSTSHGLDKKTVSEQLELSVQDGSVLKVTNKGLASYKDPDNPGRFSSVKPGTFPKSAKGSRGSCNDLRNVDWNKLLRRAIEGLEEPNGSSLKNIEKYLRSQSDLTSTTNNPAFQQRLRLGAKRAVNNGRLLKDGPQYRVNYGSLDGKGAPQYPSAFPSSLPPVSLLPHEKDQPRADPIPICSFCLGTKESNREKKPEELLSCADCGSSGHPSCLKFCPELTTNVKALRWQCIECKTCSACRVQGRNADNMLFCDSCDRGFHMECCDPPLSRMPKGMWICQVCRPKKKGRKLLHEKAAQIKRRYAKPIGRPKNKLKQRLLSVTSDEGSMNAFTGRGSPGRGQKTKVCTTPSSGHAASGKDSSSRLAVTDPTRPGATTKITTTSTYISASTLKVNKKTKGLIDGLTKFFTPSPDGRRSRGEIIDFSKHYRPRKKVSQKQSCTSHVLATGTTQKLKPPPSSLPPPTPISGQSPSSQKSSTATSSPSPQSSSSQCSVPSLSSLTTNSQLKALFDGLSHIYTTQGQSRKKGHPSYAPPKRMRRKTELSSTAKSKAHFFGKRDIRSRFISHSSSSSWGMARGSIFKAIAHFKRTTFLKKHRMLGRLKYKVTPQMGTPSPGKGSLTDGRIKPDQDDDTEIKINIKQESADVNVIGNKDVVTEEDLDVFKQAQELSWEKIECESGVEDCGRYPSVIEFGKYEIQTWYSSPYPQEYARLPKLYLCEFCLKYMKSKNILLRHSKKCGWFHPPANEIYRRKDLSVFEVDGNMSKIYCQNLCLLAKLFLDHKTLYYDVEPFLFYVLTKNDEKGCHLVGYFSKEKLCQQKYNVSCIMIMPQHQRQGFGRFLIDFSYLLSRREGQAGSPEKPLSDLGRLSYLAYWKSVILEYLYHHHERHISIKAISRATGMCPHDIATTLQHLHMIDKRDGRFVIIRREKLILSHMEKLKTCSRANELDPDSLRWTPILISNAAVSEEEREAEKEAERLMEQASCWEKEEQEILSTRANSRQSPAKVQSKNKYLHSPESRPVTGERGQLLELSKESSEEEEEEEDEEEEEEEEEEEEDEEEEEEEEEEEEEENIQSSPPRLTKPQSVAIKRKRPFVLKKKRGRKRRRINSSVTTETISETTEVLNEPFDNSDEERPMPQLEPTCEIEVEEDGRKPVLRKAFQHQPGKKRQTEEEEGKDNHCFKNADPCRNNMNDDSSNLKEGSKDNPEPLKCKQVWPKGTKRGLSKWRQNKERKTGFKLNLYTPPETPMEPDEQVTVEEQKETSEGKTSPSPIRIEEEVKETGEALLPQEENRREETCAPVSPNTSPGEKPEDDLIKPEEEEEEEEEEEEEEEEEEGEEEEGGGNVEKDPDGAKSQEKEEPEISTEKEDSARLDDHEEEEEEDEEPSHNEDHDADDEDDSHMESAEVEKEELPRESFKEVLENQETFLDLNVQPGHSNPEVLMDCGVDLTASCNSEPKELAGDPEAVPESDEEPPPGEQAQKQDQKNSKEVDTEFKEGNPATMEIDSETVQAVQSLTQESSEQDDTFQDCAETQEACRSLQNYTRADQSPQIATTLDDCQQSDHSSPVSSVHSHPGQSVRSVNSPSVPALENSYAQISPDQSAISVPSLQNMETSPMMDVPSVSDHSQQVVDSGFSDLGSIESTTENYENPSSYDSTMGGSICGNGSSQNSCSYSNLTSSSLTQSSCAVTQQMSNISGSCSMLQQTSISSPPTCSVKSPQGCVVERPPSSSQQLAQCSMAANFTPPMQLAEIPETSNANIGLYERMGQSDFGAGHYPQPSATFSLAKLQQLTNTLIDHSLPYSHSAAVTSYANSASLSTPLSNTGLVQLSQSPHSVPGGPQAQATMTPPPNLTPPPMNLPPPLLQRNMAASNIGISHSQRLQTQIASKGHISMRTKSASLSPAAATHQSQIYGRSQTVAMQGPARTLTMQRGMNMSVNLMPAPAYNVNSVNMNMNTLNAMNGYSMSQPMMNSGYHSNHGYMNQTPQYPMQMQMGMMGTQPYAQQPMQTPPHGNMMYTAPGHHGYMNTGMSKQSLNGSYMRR

[9] = Toxicity in mouse assessed as drug tolerance up to 250 mg/kg, ip administered as single dose; format: organism-based; details: in vivo
[10] = AUClast in CD1 mouse at 100 mg/kg, ip measured after 15 to 4320 mins by LC-MS/MS analysis; format: ADME, organism-based; design: time lower 15 min, dose 100 mg/kg, time upper 4320 min, route ip; details: in vivo; in short: as §2
[11] = test system: A549; assay: Antitumor activity against human A549 cells xenografted in NSG mouse assessed as reduction in tumor growth at 50 to 100 mg/kg, ip administered once for every 3 days starting from day 13 post tumor implantation by digital caliper method; format: functional, organism-based; details: dose 50-100 mg/kg
In short: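 A549 cells were implanted in both flanks of NSG mice and tumours were allowed to establish for 13 days. Vehicle or drug (50 or 100 mg/kg) was then injected i.p. once every third day.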

[12] = Cmax in CD1 mouse at 100 mg/kg, ip measured after 1 hr by LC-MS/MS analysis; format: ADME, organism-based; design: dose 100 mg/kg, time 1 hrs, route ip; details: in vivo; in short: as §2
[13] = test system: Mus musculus; assay: In vivo inhibition of HAT-1 in NSG mouse xenografted with human A549 cells assessed as reduction in Histone H4 lysine 12 acetylation in tumor administered as single ip injection and measured after 24 hrs by immunofluorescence analysis; format: functional, organism-based; details: dose 25-100 mg/kg
In short: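 A549 tumours were established in NSG mice and given one i.p. dose of vehicle or drug. Tumours were harvested 24 h later and sections immunostained for H4K12Ac. Median nuclear fluorescence was taken from all nuclei in 2 images per group; one-way ANOVA.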

[14] = Tmax in CD1 mouse at 100 mg/kg, ip measured after 15 to 4320 mins by LC-MS/MS analysis; format: ADME, organism-based; details: in vivo, time 15-4320 min; in short: as §2
[15] = Observed apparent volume of distribution during terminal phase in CD1 mouse at 100 mg/kg, ip measured after 15 to 4320 mins by LC-MS/MS analysis; format: ADME, organism-based; details: in vivo, time 15-4320 min, read-out: Vz/F; in short: as §2
[16] = Toxicity in mouse assessed as signs of distress at 500 mg/kg, ip administered as single dose; format: organism-based; details: in vivo
[17] = organism: Homo sapiens; assay: Inhibition of FAD-dependent oxidase (unknown origin)
[18] = target: Histone acetyltransferase KAT2B (Homo sapiens) (UniProt Q92831); assay: Inhibition of human pCAF at 100 uM incubated for 20 mins followed by 3H-Acetyl CoA addition and measured after 30 mins; details: time 50.0 min
[19] = test system: HCC1806; assay: Cytotoxicity against human HCC1806 cells assessed as inhibition of cell growth by resazurin dye based fluorescence analysis; format: functional
In short: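 HCC1806 cells were treated across a range of doses. Growth was read by resazurin reduction to resorufin, with fluorescence at 590 nm.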

[20] = Observed clearance in CD1 mouse at 100 mg/kg, ip measured after 15 to 4320 mins by LC-MS/MS analysis; format: ADME, organism-based; details: in vivo, time 15-4320 min; in short: as §2
[21] = Cmax in CD1 mouse at 100 mg/kg, ip measured after 72 hrs by LC-MS/MS analysis; format: ADME, organism-based; design: time 72 hrs, dose 100 mg/kg, route ip; details: in vivo; in short: as §2
[22] = target: T1, HAT1/Rbap46 (Homo sapiens); assay: as §1, with “cofactor at 1 to 100 uM” for “cofactor at 100 uM”; format: cell-based; details: dose 1-100 µM, time 70.0 min
[23] = test system: HCC1806; assay: Cytotoxicity against human HCC1806 cells assessed as inhibition of cell growth incubated for 48 hrs by celltiter blue analysis; format: functional, cell-based

`CCc1cc2c(cc1Cl)nc1c(=O)[nH]c(=O)nc-1n2CCCOc1ccc(C#N)cc1` gave an inhibition [1] of 25%.
Work on `O=C1CN2Cc3c(ccc(Cl)c3Cl)N=C2N1` yielded an inhibition [1] of -5%.
With `CC(=O)N[C@@H](CCCCNC(=O)SCCNC(=O)CCNC(=O)[C@H](O)C(C)(C)COP(=O)(O)OP(=O)(O)OC[C@H]1O[C@@H](n2cnc3c(N)ncnc32)[C@H](O)[C@@H]1OP(=O)(O)O)C(N)=O` the inhibition [2] was “inactive”.
With `O=C(O)Cc1ccc(/N=N/c2c(O)c(C(=O)O)cc3ccccc23)cc1` the inhibition [3] was 72.2%.
Work on `CCc1cc2c(cc1Cl)nc1c(=O)[nH]c(=O)nc-1n2CCCOc1ccc(C)cc1` yielded an inhibition [1] of 12%.
`O=c1nc2n(CC(O)C(O)C(O)C(O)CO)c3cc(Cl)c(Cl)cc3nc-2c(=O)[nH]1` (stereo not given) gave an inhibition [1] of 31%, an inhibition [3] of 46% and an IC50 [4] of 62.6 µM.
With `CCc1cc2c(cc1Cl)nc1c(=O)[nH]c(=O)nc-1n2CCO` the inhibition [1] was 54%.
With `CCc1cc2c(cc1Cl)nc1c(=O)[nH]c(=O)nc-1n2CC(C)(C)C` the inhibition [1] was 62%.
In the case of `CCc1cc2c(cc1Cl)nc1c(=O)[nH]c(=O)nc-1n2CCOCC(C)C`, the half-life [5] is reported as 25.4 h, the inhibition [6] is reported as “inactive” and the IC50 [7] is reported as > 100 µM. The IC50 [8] was > 100 µM, the Activity [9] was “Non-Toxic” and the AUC(0-t) [10] was 641 µM·h. The Activity [11] was “Active”, the Cmax [12] was 70.1 µM and the inhibition [13] was “Dose-Dependent Effect”. The Tmax [14] was 1 h, the Vd/F [15] was 13.6 L/kg and the Activity [16] was “Toxic”. For the same compound, the inhibition [17] was “inactive”, the inhibition [18] was “inactive” and the EC50 [19] was 10.4 µM. For the same compound, the CL/F [20] was 6.2 mL/min/kg and the Cmax [21] was 2.05 µM.
With `CCc1cc2c(cc1Cl)nc1c(=O)[nH]c(=O)nc-1n2CCOCc1cccc(C(F)(F)F)c1` the inhibition [1] was 23%.
In the case of `COC1=C(N)C(=O)c2nc(-c3nc(C(=O)O)c(C)c(-c4ccc(OC)c(OC)c4O)c3N)ccc2C1=O`, the inhibition [3] is reported as 66.3%.
With `CCc1cc2c(cc1Cl)nc1c(=O)[nH]c(=O)nc-1n2CCOC(C)=O` the inhibition [1] was 49%.
`CCc1cc2c(cc1Cl)nc1c(=O)[nH]c(=O)nc-1n2CCOc1ccc(-c2ccccc2)cc1` gave an inhibition [1] of 13%.
Compound `CCc1cc2c(cc1Cl)nc1c(=O)[nH]c(=O)nc-1n2CCOCC1CCNCC1` has an inhibition [1] of 60%.
Work on `Cc1cc2cc3c(=O)[nH]c(=O)cc-3n(CC(O)C(O)C(O)CO)c2cc1C` (stereo not given) yielded an inhibition [3] of 66.4%.
`CCc1cc2c(cc1Cl)nc1c(=O)[nH]c(=O)nc-1n2CCOCC(C)(C)C` showed an inhibition [1] of 40%.
In the case of `CC(=O)Nc1cc2[nH]c3nc(=O)n(Cc4ccccc4)c(=O)c-3nc2cc1C`, the inhibition [3] is reported as 32%.
`CCc1cc2c(cc1Cl)nc1c(=O)[nH]c(=O)nc-1n2CCOCc1cccc(Br)c1` gave an inhibition [1] of 17%.
Work on `CC(=O)Nc1cc2[nH]c3nc(=O)n(CC4CCCCC4)c(=O)c-3nc2cc1C` yielded an inhibition [3] of 25%.
Work on `NC(=S)c1cn([C@@H]2O[C@H](CO)[C@@H](O)[C@H]2O)c2ncnc(N)c12` yielded an inhibition [3] of 72.2%.
Work on `CCc1cc2c(cc1Cl)nc1c(=O)[nH]c(=O)nc-1n2CCOc1cccc(C(F)(F)F)c1` yielded an inhibition [1] of 11%.
Compound `CCc1cc2c(cc1Cl)nc1c(=O)[nH]c(=O)nc-1n2CCOCc1ccc(-c2ccccc2)cc1` has an inhibition [1] of 17%.
For `O=c1nc2n(CCN(CO)CO)c3cc(Cl)c(Cl)cc3nc-2c(=O)[nH]1`, the inhibition [1] was 17% and the inhibition [3] was 37%.
In the case of `CCc1cc2c(cc1Cl)nc1c(=O)[nH]c(=O)nc-1n2CCOc1ccc(F)cc1`, the inhibition [1] is reported as 1%.
`CCC(=O)Nc1cc2[nH]c3nc(=O)n(Cc4ccccc4)c(=O)c-3nc2cc1C` showed an inhibition [3] of 28%.
In the case of `Cc1cc2nc3c(=O)[nH]c(=O)nc-3n(C[C@H](O)[C@H](O)[C@H](O)COP(=O)(O)O)c2cc1C`, the inhibition [22] is reported as “inactive”.
`CCc1cc2c(cc1Cl)nc1c(=O)[nH]c(=O)nc-1n2CCOc1cc(F)cc(F)c1` showed an inhibition [1] of -1%.
Work on `CCc1cc2c(cc1Cl)nc1c(=O)[nH]c(=O)nc-1n2CCOCC1CCCC1` yielded an inhibition [1] of 47%.
`CCc1cc2c(cc1Cl)nc1c(=O)[nH]c(=O)nc-1n2CCCc1ccc(Br)cc1` gave an inhibition [1] of 9%.
For `CCc1cc2c(cc1Cl)nc1c(=O)[nH]c(=O)nc-1n2CCOc1ccccn1`, the inhibition [1] was 55%.
`CCCC(=O)OC[C@@H](OC(=O)CCC)[C@@H](OC(=O)CCC)[C@H](Cn1c2nc(=O)[nH]c(=O)c-2nc2cc(C)c(C)cc21)OC(=O)CCC` showed an IC50 [4] of 17 µM.
Work on `CC(=O)OCCn1c2nc(=O)[nH]c(=O)c-2nc2cc(C)c(C)cc21` yielded an inhibition [3] of 51%.
`CCc1cc2nc3c(=O)[nH]c(=O)nc-3n(C[C@H](O)[C@H](O)[C@H](O)CO)c2cc1Cl` gave an inhibition [1] of 61% and an inhibition [3] of 64%.
Work on `CCc1cc2c(cc1Cl)nc1c(=O)[nH]c(=O)nc-1n2CCCc1cc(F)cc(F)c1` yielded an inhibition [1] of 15%.
`CCc1cc2c(cc1Cl)nc1c(=O)[nH]c(=O)nc-1n2C[C@H](O)[C@H](O)[C@H](O)CO` gave an inhibition [1] of 40% and an inhibition [3] of 59%.
For `CCc1cc2c(cc1Cl)nc1c(=O)[nH]c(=O)nc-1n2CCCOc1cccc(C(F)(F)F)c1`, the inhibition [1] was 19%.
In the case of `CCc1cc2c(cc1Cl)nc1c(=O)[nH]c(=O)nc-1n2CCOCC1CCN(C(=O)OC(C)(C)C)CC1`, the inhibition [1] is reported as 50%.
In the case of `CCc1cc2c(cc1Cl)nc1c(=O)[nH]c(=O)nc-1n2CCCOc1ccc(-c2ccccc2)cc1`, the inhibition [1] is reported as 8%.
With `Cc1cc2nc3[nH]c(=O)[nH]c(=O)c3nc2cc1C` the inhibition [22] was “inactive” and the inhibition [1] was 7%.
For `CCc1cc2c(cc1Cl)nc1c(=O)[nH]c(=O)nc-1n2CCOc1ccc(Br)cc1`, the inhibition [1] was 8%.
`CCc1cc2c(cc1Cl)nc1c(=O)[nH]c(=O)nc-1n2CCOc1ccc(C)cc1` showed an inhibition [1] of 20%.
For `Cc1cc2nc3c(=O)[nH]c(=O)nc-3n(C[C@H](O)[C@H](O)[C@H](O)CO)c2cc1N(C)C`, the inhibition [1] was 7% and the inhibition [23] was “Active”.
Compound `CCc1cc2c(cc1Cl)nc1c(=O)[nH]c(=O)nc-1n2CCOCc1ccc(C#N)cc1` has an inhibition [1] of 26%.
For `CCc1cc2c(cc1Cl)nc1c(=O)[nH]c(=O)nc-1n2CCOCc1cccc(F)c1`, the inhibition [1] was 24%.
Work on `Oc1ccccc1C1=NC2c3ccccc3-c3ccccc3C2N1` (stereo not given) yielded an inhibition [3] of 69%.
`CCc1cc2c(cc1Cl)nc1c(=O)[nH]c(=O)nc-1n2CCOCc1ccccc1` showed an inhibition [1] of 49%.
In the case of `CCc1cc2c(cc1Cl)nc1c(=O)[nH]c(=O)nc-1n2CCOc1cccc(F)c1`, the inhibition [1] is reported as 17%.
